Experimental data gathered from unrelated publications.
Each line is one published result; the experiments were not run side by side.
AMY1A: Alpha-amylase 1A (AMY1A, Homo sapiens, UniProt P0DUB6)
Ephx2: Bifunctional epoxide hydrolase 2 (Ephx2, Mus musculus, UniProt P34914)
EGFR C797S/L858R/T790M: Epidermal growth factor receptor (EGFR, Homo sapiens, UniProt P00533, C797S/L858R/T790M)
APC: Adenomatous polyposis coli protein (APC, Homo sapiens, UniProt P25054)
EGFR: Epidermal growth factor receptor (EGFR, Homo sapiens, UniProt P00533)

Compound	target	observed	action	method	IC50
Oc1ccc([C@@H]2c3c(O)cc(O)cc3[C@@H]3c4c(cc(O)c5c4[C@@H]2[C@H](c2ccc(O)cc2)[C@H]5c2cc(O)cc4c2[C@@H](c2cc(O)cc(O)c2)[C@H](c2ccc(O)cc2)O4)O[C@H]3c2ccc(O)cc2)cc1	AMY1A	enzyme activity	inhibitor		5300 nM
O=C(Nc1ccc(-c2ccc3cccnc3c2)cc1)C1CCN(S(=O)(=O)c2ccccc2Cl)CC1	Ephx2	enzyme activity	inhibitor	fluorescence	38.2 nM
Cc1ncc(CN2CCc3ccccc3C2)c2cc(C(=O)c3ccc4c(c3)OCCO4)oc12	EGFR C797S/L858R/T790M	enzyme activity	inhibitor	ADP detection	42.7 nM
CC(C)C[C@H](NC(=O)[C@H](Cc1ccc2ccccc2c1)NC(=O)[C@H](CCC(=O)O)NC(=O)c1cccc(F)c1)C(=O)NC1CC1c1ccccc1 (stereo partly drawn)	APC	ligand displacement		FP	29500 nM
O=C(Nc1ccc(-c2ccc3ncccc3c2)cc1)C1CCN(S(=O)(=O)c2ccccc2Cl)CC1	Ephx2	enzyme activity	inhibitor	fluorescence	87.7 nM
COc1ccc2nc3cc(Cl)ccc3c(Nc3cc(CN4CCCC4)c(O)c(CN4CCCC4)c3)c2n1	Palmitoyl-protein thioesterase 1 (Homo sapiens, UniProt P50897)	enzyme activity	inhibitor		> 125000 nM
Oc1ccc(/C=C/c2cc(O)cc(O)c2)cc1	AMY1A	enzyme activity	inhibitor		> 100000 nM
CC(C)C[C@H](NC(=O)[C@H](Cc1ccc2ccccc2c1)NC(=O)[C@H](CCC(=O)O)NC(=O)c1ccncc1)C(=O)NC1CC1c1ccccc1 (stereo partly drawn)	APC	ligand displacement		FP	72400 nM
O=C(Nc1ccc(-c2ccc3ccccc3n2)cc1)C1CCN(S(=O)(=O)c2ccccc2Cl)CC1	Ephx2	enzyme activity	inhibitor	fluorescence	182 nM
CC(C)C[C@H](NC(=O)[C@H](Cc1ccc2ccccc2c1)NC(=O)[C@H](CCC(=O)O)NC(=O)C1N=CN=N1)C(=O)NC1CC1c1ccccc1 (stereo partly drawn)	APC	ligand displacement		FP	81300 nM
O=C(Nc1ccc(-c2cccc3cccnc23)cc1)C1CCN(S(=O)(=O)c2ccccc2Cl)CC1	Ephx2	enzyme activity	inhibitor	fluorescence	95.9 nM
Cc1ccc2c(-c3cc4c(CN5CCN(Cc6ccccn6)CC5)cnc(C)c4o3)cc(=O)oc2c1	EGFR	enzyme activity	inhibitor	ADP detection	8.38 nM
Cc1c(Cc2ccccc2)c(=O)oc2c(C)c(OCC(=O)NN=Cc3ccccc3)ccc12	EGFR	enzyme activity	inhibitor	ATP luminescence	307 nM
Cc1ncc(CN2CCN(Cc3ccccn3)CC2)c2cc(C(=O)c3ccc4c(c3)OCCO4)oc12	EGFR C797S/L858R/T790M	enzyme activity	inhibitor	ADP detection	29 nM
COc1cc(C(=O)N[C@@H](CCC(=O)O)C(=O)N[C@@H](Cc2ccc3ccccc3c2)C(=O)N[C@@H](CC(C)C)C(=O)NC2CC2c2ccccc2)ccn1 (stereo partly drawn)	APC	ligand displacement		FP	38900 nM
